PAFAH2 inh: inhibitors of human PAFAH2. Q99487. recombinant PAFAH2, FP-rhodamine activity probe, fluorescence polarization. inhibition, % at 3.39 µM. 340,000 compounds, 0.99% hits. AID 492956;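 active = inhibition above the mean over all tested compounds plus 3 SD, cut at about 30% in these data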;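 note: inhibitors block probe labeling of enzyme so polarization drops; 0% = enzyme with DMSO and 100% = wells lacking PAFAH2 protein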
ABHD4 inh: ABHD4 (mouse) inhibition, primary FP screen | Q8VD66 | AID 720543 | inhibition, % at 8.92 µM | 370,000 compounds, 0.54% hits | purified mABHD4, FP-Rh probe fluorescence polarization;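 active = inhibition exceeding the mean over every tested compound plus 3 SD, cut at about 30% in these data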;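 note: 0% = plate median of compound wells and 100% = S159A mutant with DMSO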
Target sequence (Q8VD66 whole entry, looked up): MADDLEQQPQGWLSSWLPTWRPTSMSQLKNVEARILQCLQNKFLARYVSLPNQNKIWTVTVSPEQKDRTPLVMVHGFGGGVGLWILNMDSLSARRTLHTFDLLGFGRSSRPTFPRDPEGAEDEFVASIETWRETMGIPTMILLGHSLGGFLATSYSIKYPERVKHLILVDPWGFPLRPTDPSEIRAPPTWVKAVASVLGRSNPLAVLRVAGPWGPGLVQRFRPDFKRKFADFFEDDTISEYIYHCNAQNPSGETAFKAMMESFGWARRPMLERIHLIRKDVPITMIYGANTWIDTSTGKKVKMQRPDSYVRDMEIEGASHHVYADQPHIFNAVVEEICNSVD
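Test system: mABHD4 protein | Buffer or medium: HEPES pH 7.0 buffer, 150 mM NaCl, 0.01% Pluronic F-127 | Probe or stimulus: FP-Rh fluorescent activity-based probe, added after compound pre-incubation | Timing: Pre-incubation 45 min, probe exposure 60 min, at 25 °C | Technique: Fluorescence polarization, excitation 525 nm, emission 598 nm, BODIPY TMR filters | Repeats: Single well per compound (singlicate)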
PAFAH1B3 FP inh: inhibitors of human PAFAH1B3. inhibition, % at 3.39 µM. 340,000 compounds, 0.28% hits. recombinant PAFAH1B3, FP-rhodamine probe, fluorescence polarization;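 active = inhibition above the screen-wide average of all tested compounds plus 3 SD, cut at about 25% in these data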;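 note: 0% = enzyme with DMSO only and 100% = wells lacking PAFAH1B3 protein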
PAFAH1B2 FP inh: PAFAH1B2 (human) inhibition; inhibition, % at 3.39 µM; AID 492953; recombinant PAFAH1B2, FP-rhodamine activity probe, fluorescence polarization; 340,000 compounds, 1.2% hits; P68402;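 active = inhibition above the mean of all tested compounds plus 3 SD, cut at about 24% in these data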;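 note: 0% = enzyme with DMSO and 100% = wells lacking PAFAH1B2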
Target sequence (P68402 whole entry, looked up): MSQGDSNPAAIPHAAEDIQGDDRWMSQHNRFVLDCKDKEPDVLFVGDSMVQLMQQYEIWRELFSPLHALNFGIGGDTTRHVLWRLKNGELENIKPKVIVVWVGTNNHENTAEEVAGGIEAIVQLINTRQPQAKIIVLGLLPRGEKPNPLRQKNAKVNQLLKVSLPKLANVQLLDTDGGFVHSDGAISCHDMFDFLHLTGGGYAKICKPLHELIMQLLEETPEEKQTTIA
HTRA1 inhibitor: inhibitors of human serine peptidase HTRA1; 340,000 compounds, 0.5% hits; AID 504803; recombinant HTRA1, FP-rhodamine activity-based probe, fluorescence polarization; Q92743; inhibition, % at 5.96 µM; in the data active = inhibition above about 36%;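 note: 0% = enzyme with DMSO and 100% = wells lacking enzyme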
pPAFAH FP inh: pPAFAH (human) enzyme inhibition. AID 463082. inhibition, % at 3.39 µM. Q13093. 330,000 compounds, 1.5% hits. recombinant pPAFAH, FP-rhodamine probe fluorescence polarization;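 active = inhibition above the mean inhibition across the screen plus 3 SD, cut at about 25% in these data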;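 note: inhibitors block binding of the rhodamine activity-based probe so polarization drops; 0% = enzyme with DMSO and 100% = wells lacking pPAFAH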
HTRA1 conf: confirmation of human HTRA1 inhibitors; shares compounds with HTRA1 inhibitor; 1,600 compounds, 66% hits; inhibition, % at 5.96 µM; recombinant HTRA1, FP-rhodamine activity-based probe, fluorescence polarization;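 active = mean inhibition over three repeats above a set limit taken from the earlier primary screen, cut at about 37% in these data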;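 note: 0% = HTRA1 with DMSO and 100% = wells lacking HTRA1; inhibitors block probe binding so polarization drops and inhibition rises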
* marks the source's active call; other numbers are inactive results; . = no result given. The list is not random: actives were taken first. Their share in the collection is about 2.8%.

SMILES	PAFAH2 inh	ABHD4 inh	PAFAH1B3 FP inh	PAFAH1B2 FP inh	HTRA1 inhibitor	pPAFAH FP inh	HTRA1 conf
C[C@H]1[C@@H](NC(=O)C2CCOC2)CC[C@@]23CCCN2C(=O)CCC[C@@H]13 (stereo partly specified)	.	5	.	.	.	.	.
CCCCC(=O)NC(c1ccc(Cl)cc1Cl)c1ccc2cccnc2c1O (stereo unspecified)	2	11	6	-2	48*	.	76*
Cc1ccc(NC(=O)CN(C)C(=O)COC(=O)c2ccc(NC(=O)CC#N)cc2)cc1	-6	-25	-2	0	-19	1	.
CCOc1cc(CCNC(=O)c2cc(-c3ccccc3)c(N3CCOCC3)s2)ccc1OC	.	1	.	.	.	.	.
CCC(=C(c1ccc(OC)cc1)c1ccc(OC)cc1)c1cn(CC(O)CN2CCN(C)CC2)c2ccccc12 (stereo unspecified)	2	25	11	0	37*	18	39*
Nc1ccccc1N=Nc1ccccc1N	11	9	5	6	42*	13	39*
CCCCOCCCNC(=O)C[C@H]1C[C@@]2(C(=O)OC)C(=C[C@H](C(C)(C)C)O[C@@H]2C)N(Cc2ccc3c(c2)OCO3)C1=O	.	10	.	.	.	.	.
Cc1nc(N)sc1-c1csc(Nc2ccc(Cl)cn2)n1	-5	20	12	-1	42*	16	37*
O=C(NCCc1c[nH]c2ccccc12)c1ccc(Sc2ccccc2Cl)c([N+](=O)[O-])c1	.	-28	.	.	.	.	.
Cc1ccc2c(c1)c(=O)c1c3n2CCN(C(=O)CCl)C3CC1 (stereo unspecified)	24	21	17	6	48*	15	19
Cc1ccc(S(=O)(=O)NCCc2ccc(S(N)(=O)=O)cc2)cc1	5	1	6	12	0	2	.
N#CC(c1nc2ccccc2nc1N1CCCC1)S(=O)(=O)c1ccccc1 (stereo unspecified)	4	6	13	4	39*	23	5
O=C(N=C1N(Cc2ccccc2)[C@@H](Cc2ccccc2)[C@]2(C=C3CCCCC3n3c(=O)n(-c4ccccc4)c(=O)n32)N1C(=O)OCc1ccccc1)c1ccccc1 (stereo partly specified)	.	-4	.	.	.	.	.
COc1cc(/C=N/Nc2ccc(Cl)cc2)ccc1OC(=O)c1cccs1	-8	1	-8	0	47*	-7	68*
CC(=O)N1CCN(C(=O)CN2C(=O)CC(C)(C)S(=O)(=O)c3ccccc32)CC1	.	-1	.	.	.	.	.
O=C1C=C(N2CCN(c3ccccn3)CC2)C(=O)c2c(O)ccc(O)c21	16	13	16	3	38*	.	49*
COc1ccccc1Nc1ccc2c(O)cc(S(=O)(=O)O)cc2c1	75*	86*	75*	34*	69*	.	53*
COC(=O)C1CN(Cc2ccc(Cl)cc2)CCS(=O)(=O)N1Cc1cn(Cc2ccc(OC)cc2)nn1 (stereo unspecified)	.	0	.	.	.	.	.
CCC(=O)NC(c1cccs1)c1cc(Cl)c2cccnc2c1O (stereo unspecified)	-3	8	12	7	54*	34*	65*
CCOC(=O)[C@]12CCCC3=C1N(CCC3)C(=O)[C@@H](CC(=O)NCCc1ccccc1OC)C2	.	0	.	.	.	.	.
O=C(NNC(=O)c1ccccc1O)c1ccc(Cl)c(S(=O)(=O)N2CCc3ccccc32)c1	14	-26	4	1	50*	30*	50*
O=C(COC(=O)c1ccc2c(c1)OCCO2)Nc1ccccc1C(F)(F)F	.	7	.	.	-3	.	.
C=CCN(CC#CC(=C)C)Cc1ccccc1	.	1	.	.	.	.	.
O=C(c1cc2n(n1)C(C(F)(F)F)CC(c1ccco1)N2)N1CCN(c2ccccn2)CC1 (stereo unspecified)	-6	5	9	0	-5	9	.
COc1ccc(-n2c(=O)c3c4c(sc3n(CC(=O)Nc3cc(C)[nH]n3)c2=O)CCC4)c(OC)c1	6	0	8	1	-11	-1	.
SMILES	PAFAH2 inh	ABHD4 inh	PAFAH1B3 FP inh	PAFAH1B2 FP inh	HTRA1 inhibitor	pPAFAH FP inh	HTRA1 conf
O=C1CCc2cc(S(=O)(=O)N3CCN(Cc4cccc5c4OCO5)CC3)ccc2N1	.	-3	.	.	.	.	.
CCc1cccc(CC)c1NC(=S)NCCc1ccc(O)c(O)c1	7	11	16	12	67*	2	78*
O=C(CN1C(=O)NC(c2ccccc2)(c2ccccc2)C1=O)NCCc1ccc(F)cc1	-2	-9	4	4	-15	3	.
O=C(N/N=C/c1c(O)ccc2ccccc12)c1ccc[n+](CCO)c1	4	11	8	-1	52*	5	50*
Cc1ccc(S(=O)(=O)NCCCN(C)C)cc1	2	-2	2	4	1	-2	.
O=[N+]([O-])c1ccc(/C=N/Nc2ccc3ccccc3c2)o1	-2	0	-8	-4	37*	7	16
CCCCOCCCNC(=O)C[C@H]1C[C@@]2(C(=O)OC)C(=C[C@H](COCc3ccccc3)O[C@@H]2C)N(Cc2ccco2)C1=O	.	-1	.	.	.	.	.
CC[n+]1ccc(C)c2cc(P(=O)(c3ccccc3)c3ccccc3)ccc21	11	1	3	6	44*	7	33
CC(C)c1ccc(S(=O)(=O)N2CCN(CC(=O)c3ccc(O)c(O)c3)CC2)cc1	17	21	7	6	38*	20	35
Fc1ccc(-c2n[nH]c(=S)n2N=Cc2cccc(OCc3ccccc3)c2)cc1	.	0	.	.	.	.	.
CCCCCCCCCCCCCCCCn1cc[n+](CC(C)=O)c1	5	.	1	5	72*	.	86*
O=C(N/N=C/c1cccnc1)c1cc(O)c(O)c(O)c1	1	22	18	0	45*	8	12
Cc1ccccc1CN[C@@H]1CC[C@@]23CCCN2C(=O)CCC[C@H]3C1	.	2	.	.	.	.	.
C#CCNC(=O)C[C@@H]1C(=O)N(Cc2ccc(OC)cc2)C2=CCN(C(=O)OC(C)(C)C)C[C@]21C(=O)OCC	.	11	.	.	.	.	.
C[C@@H]1CN([C@H](C)CO)C(=O)c2cc(NC(=O)Nc3ccc(C(F)(F)F)cc3)ccc2O[C@H]1CN(C)C(=O)Nc1ccc(F)cc1	-104	-132	-66	-32	-112	.	.
O=C(CN1CCN(S(=O)(=O)c2ccc(Br)cc2)CC1)c1ccc(O)c(O)c1	14	18	1	29*	37*	11	39*
CC(=O)Oc1cc(C(=O)OCC(=O)N2CCc3ccccc3C2)cc(OC(C)=O)c1OC(C)=O	36*	26	7	12	59*	33*	83*
O=[N+]([O-])c1cc(F)c2cccnc2c1O	3	16	9	6	55*	9	48*
CSc1ncccc1C(=O)OCC(=O)NC1CC1	5	2	10	6	4	.	.
O=C(OCc1ccccc1)[C@H](Cc1ccccc1)NC(=O)[C@@H]1CC=C[C@@H]2CCN(CCc3ccccc3)C(=O)[C@@H]21	.	-1	.	.	.	.	.
CCN1c2ccccc2N(C)C1(C)c1ccccc1 (stereo unspecified)	6	.	17	7	42*	10	8
Cc1ccc(C(=O)N/N=C/c2c(O)ccc3ccccc23)cn1	7	17	25	19	62*	31*	49*
